Experimental findings from ChEMBL document CHEMBL5329174, “Discovery of benzoxazole-thiazolidinone hybrids as promising antibacterial agents against Staphylococcus aureus and Enterococcus species” (RSC Med Chem, 2023) are described below.

SMILES strings stand for the structures. In brackets after ≈: the same amount, converted by molar mass.

One data set relates to Escherichia coli. Briefly: Antibacterial activity against Escherichia coli ATCC 25922 assessed as reduction in bacterial growth. It counts as functional. The essentials: (§1)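 CLSI broth microdilution in cation-supplemented Mueller–Hinton broth II; overnight starter cultures (37 °C, shaking, 18–24 h) adjusted by OD600 to ~10^6 CFU/mL. Compounds dosed from DMSO stocks (10 mg/mL stock) as two-fold dilutions, 64–0.5 mg/L. Plates held 37 °C, 18–24 h. MIC = lowest concentration without visible growth. Three independent runs, each in duplicate.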

The subject of data set [1] is Staphylococcus aureus. Briefly: Antibacterial activity against Staphylococcus aureus ATCC 29213 assessed as reduction in bacterial growth. It counts as functional. The essentials: as §1
The test system of another data set is Klebsiella pneumoniae. Briefly: Antibacterial activity against Klebsiella pneumoniae BAA-1705 assessed as reduction in bacterial growth. It counts as functional. The essentials: as §1
Another data set deals with Acinetobacter baumannii. Briefly: Antibacterial activity against Acinetobacter baumannii BAA-1605 assessed as reduction in bacterial growth. It counts as functional. The essentials:
as §1

Another data set deals with Pseudomonas aeruginosa. Briefly: Antibacterial activity against Pseudomonas aeruginosa ATCC 27853 assessed as reduction in bacterial growth. The format is functional. The essentials:
as §1

A short description of data set [2]: Cytotoxicity against african green monkey Vero cells assessed as reduction in cell viability incubated for 72 hrs by MTT assay. It counts as toxicity, cell-based. As to conditions: chlorocebus sabaeus. The essentials: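 Vero (ATCC CCL-81) cells seeded at ~10^3 per well, 37 °C, 5% CO2. After 24 h, compound added at 100–12.5 μg/mL for 72 h. MTT then given for 4 h at 37 °C, formazan dissolved in DMSO, absorbance read at 540 nm. CC50 taken as the concentration giving 50% viability loss; doxorubicin as positive control; triplicate.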

For data set [3], the system named is Staphylococcus aureus. Briefly: Antibacterial activity against vancomycin-resistant Staphylococcus aureus VRS 1 assessed as reduction in bacterial growth. The format is functional. The procedure, abridged:
(§2)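 CLSI broth microdilution in cation-supplemented Mueller–Hinton broth II. Starter cultures were grown overnight at 37 °C with shaking from a single MHA colony, then diluted by OD600 to ~10^6 CFU/mL. Compounds came from 10 mg/mL DMSO stocks and were tested two-fold from 64 to 0.5 mg/L. Plates were incubated 37 °C for 18–24 h. MIC was taken as the lowest concentration with no visible growth. Three independent runs, each in duplicate.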

Data set [4] deals with Staphylococcus aureus. Briefly: Antibacterial activity against vancomycin-resistant Staphylococcus aureus VRS 4 assessed as reduction in bacterial growth. It counts as functional. The essentials: as §2
Data set [5] relates to Staphylococcus aureus. Briefly: Antibacterial activity against vancomycin-resistant Staphylococcus aureus VRS 12 assessed as reduction in bacterial growth. It counts as functional. The procedure, abridged: as §2
Data set [6] concerns Enterococcus faecalis. Briefly: Antibacterial activity against vancomycin-susceptible Enterococcus faecalis NR 31884 assessed as inhibition of bacterial growth incubated for 18 to 24 hrs by broth microdilution assay. It counts as functional. As to conditions: time 18-24 hrs. The essentials: as §1
On the technique in general: Dilution methods test growth across graded concentrations, often in twofold steps.

Data set [7] deals with Enterococcus faecalis. Briefly: Antibacterial activity against vancomycin-susceptible Enterococcus faecalis NR 31885 assessed as inhibition of bacterial growth incubated for 18 to 24 hrs by broth microdilution assay. It counts as functional. As to conditions: time 18-24 hrs. The essentials:
as §1

For data set [8], the system named is Enterococcus faecalis. Briefly: Antibacterial activity against vancomycin-susceptible Enterococcus faecalis NR 31886 assessed as inhibition of bacterial growth incubated for 18 to 24 hrs by broth microdilution assay. The format is functional. As to conditions: time 18-24 hrs. The procedure, abridged: as §1
The test system of data set [9] is Enterococcus faecalis. Briefly: Antibacterial activity against vancomycin-susceptible Enterococcus faecalis NR 31887 assessed as inhibition of bacterial growth incubated for 18 to 24 hrs by broth microdilution assay. It counts as functional. As to conditions: time 18-24 hrs. The procedure, abridged: as §1
In data set [10] the test system is Enterococcus faecalis. Briefly: Antibacterial activity against vancomycin-susceptible Enterococcus faecalis NR 31888 assessed as inhibition of bacterial growth incubated for 18 to 24 hrs by broth microdilution assay. As to conditions: time 18-24 hrs. It counts as functional. The procedure, abridged:
as §1

As a reminder, the MIC is the smallest concentration in the dilution series that meets the test's criterion for growth inhibition. Usually CC50 stands for the concentration at which the toxic effect on the cells reaches its halfway point.

For `O=C1N/C(=N\c2nc3ccccc3o2)S/C1=C\c1ccc([N+](=O)[O-])cc1`, the MIC with Escherichia coli, with Staphylococcus aureus [1], with Klebsiella pneumoniae, in the data set with Acinetobacter baumannii and in the data set with Pseudomonas aeruginosa was above 64 µg/mL in each case.
In the case of `O=C1N/C(=N\c2nc3ccccc3o2)S/C1=C\c1cccc(F)c1`, the MIC in the data set with Escherichia coli was above 64 µg/mL; in the data set on Staphylococcus aureus [1], 8 µg/mL (≈ 23.6 µM); in the data set on Klebsiella pneumoniae, above 64 µg/mL; in the data set on Acinetobacter baumannii, above 64 µg/mL; in the data set with Pseudomonas aeruginosa it was above 64 µg/mL.
`O=C1N/C(=N\c2nc3ccccc3o2)S/C1=C\c1ccccc1Cl`: the minimum inhibitory concentration (MIC) in the data set with Escherichia coli was above 64 µg/mL; in the data set with Staphylococcus aureus [1] it was 16 µg/mL (≈ 45 µM); in the data set with Klebsiella pneumoniae, above 64 µg/mL; in the data set on Acinetobacter baumannii, above 64 µg/mL; in the data set with Pseudomonas aeruginosa, above 64 µg/mL.
Take `O=C1N/C(=N\c2nc3ccccc3o2)S/C1=C\c1cccs1`: the MIC with Escherichia coli is above 64 µg/mL; with Staphylococcus aureus [1] it was 16 µg/mL (≈ 48.9 µM); in the data set with Klebsiella pneumoniae it was above 64 µg/mL; with Acinetobacter baumannii it was above 64 µg/mL; with Pseudomonas aeruginosa it was above 64 µg/mL.
As to `O=C1N/C(=N\c2nc3ccccc3o2)S/C1=C\c1ccc(F)cc1`, the minimal inhibitory concentration (MIC) in the data set on Escherichia coli was above 64 µg/mL; with Staphylococcus aureus [1], 8 µg/mL (≈ 23.6 µM); in the data set with Klebsiella pneumoniae it was above 64 µg/mL; in the data set on Acinetobacter baumannii, above 64 µg/mL; in the data set with Pseudomonas aeruginosa, above 64 µg/mL.
Regarding `O=C1N/C(=N\c2nc3ccccc3o2)S/C1=C\c1ccc(Br)cc1`, the MIC in the data set on Escherichia coli was above 64 µg/mL; in the data set with Staphylococcus aureus [1], 32 µg/mL (≈ 79.9 µM); with Klebsiella pneumoniae, above 64 µg/mL; with Acinetobacter baumannii it was above 64 µg/mL; with Pseudomonas aeruginosa, above 64 µg/mL.
With `CSc1ccc(/C=C2\S/C(=N/c3nc4ccccc4o3)NC2=O)cc1`, the MIC in the data set on Escherichia coli was above 64 µg/mL; in the data set on Staphylococcus aureus [1] it was 32 µg/mL (≈ 87.1 µM); in the data set on Klebsiella pneumoniae, above 64 µg/mL; with Acinetobacter baumannii, above 64 µg/mL; in the data set on Pseudomonas aeruginosa, above 64 µg/mL.
On to `O=C1N/C(=N\c2nc3ccccc3o2)S/C1=C\c1ccc(Cl)cc1`, for which the minimal inhibitory concentration (MIC) is above 64 µg/mL in the data set on Escherichia coli; 8 µg/mL (≈ 22.5 µM) in the data set with Staphylococcus aureus [1]; above 64 µg/mL in the data set on Klebsiella pneumoniae; above 64 µg/mL with Acinetobacter baumannii; above 64 µg/mL in the data set with Pseudomonas aeruginosa.
In the case of `O=C1N/C(=N\c2nc3ccccc3o2)S/C1=C\c1ccccc1`, the minimum inhibitory concentration (MIC) was above 64 µg/mL in the data set with Escherichia coli; 4 µg/mL (≈ 12.4 µM) with Staphylococcus aureus [1]; above 64 µg/mL in the data set with Klebsiella pneumoniae; above 64 µg/mL with Acinetobacter baumannii; above 64 µg/mL in the data set on Pseudomonas aeruginosa.
For `CN(C)c1ccc(/C=C2\S/C(=N/c3nc4ccccc4o3)NC2=O)cc1`, the MIC with Escherichia coli, with Staphylococcus aureus [1], in the data set on Klebsiella pneumoniae, in the data set with Acinetobacter baumannii and in the data set on Pseudomonas aeruginosa was above 64 µg/mL each time.
Take `COc1cccc2c1C(=O)c1c(O)c3c(c(O)c1C2=O)C[C@@](O)(C(=O)CO)C[C@@H]3O[C@H]1C[C@H](N)[C@H](O)[C@H](C)O1` [DOXORUBICIN]: the CC50 at 72 h in [2] is 10 µg/mL (≈ 18.4 µM).
With `O=C1N/C(=N\c2nc3ccccc3o2)S/C1=C\c1cccc(Cl)c1`, the MIC in the data set with Escherichia coli was above 64 µg/mL; with Staphylococcus aureus [1], 8 µg/mL (≈ 22.5 µM); in the data set on Klebsiella pneumoniae it was above 64 µg/mL; in the data set with Acinetobacter baumannii it was above 64 µg/mL; in the data set with Pseudomonas aeruginosa, above 64 µg/mL.
As for `COc1ccc(/C=C2\S/C(=N/c3nc4ccccc4o3)NC2=O)cc1O`, the MIC was above 64 µg/mL in the data set with Escherichia coli; 4 µg/mL (≈ 10.9 µM) in the data set on Staphylococcus aureus [1]; above 64 µg/mL in the data set on Klebsiella pneumoniae; above 64 µg/mL with Acinetobacter baumannii; above 64 µg/mL in the data set with Pseudomonas aeruginosa.
Regarding `O=C1CS/C(=N/c2nc3ccccc3o2)N1`, the MIC with Escherichia coli is above 64 µg/mL; in the data set on Staphylococcus aureus [1] it was 8 µg/mL (≈ 34.3 µM); in the data set with Klebsiella pneumoniae it was above 64 µg/mL; with Acinetobacter baumannii, above 64 µg/mL; in the data set on Pseudomonas aeruginosa, above 64 µg/mL.
For the compound `CN[C@H](CC(C)C)C(=O)N[C@H]1C(=O)N[C@@H](CC(N)=O)C(=O)N[C@H]2C(=O)N[C@H]3C(=O)N[C@H](C(=O)N[C@H](C(=O)O)c4cc(O)cc(O)c4-c4cc3ccc4O)[C@H](O)c3ccc(c(Cl)c3)Oc3cc2cc(c3O[C@@H]2O[C@H](CO)[C@@H](O)[C@H](O)[C@H]2O[C@H]2C[C@](C)(N)[C@H](O)[C@H](C)O2)Oc2ccc(cc2Cl)[C@H]1O` [VANCOMYCIN], the minimum inhibitory concentration (MIC) in the data set with Staphylococcus aureus [3] was above 64 µg/mL; in the data set on Staphylococcus aureus [4] it was above 64 µg/mL; in the data set on Staphylococcus aureus [5], above 64 µg/mL; in the data set on Enterococcus faecalis [6], 2 µg/mL (≈ 1.38 µM); in the data set on Enterococcus faecalis [7] it was 2 µg/mL (≈ 1.38 µM); in the data set with Enterococcus faecalis [8] it was 2 µg/mL (≈ 1.38 µM). Moreover, the MIC in the data set on Enterococcus faecalis [9] and in the data set with Enterococcus faecalis [10] was 2 µg/mL (≈ 1.38 µM) throughout.
For `O=C1N/C(=N\c2nc3ccccc3o2)S/C1=C\c1ccccn1`, the minimum inhibitory concentration (MIC) was above 64 µg/mL in the data set with Escherichia coli; 8 µg/mL (≈ 24.8 µM) in the data set with Staphylococcus aureus [1]; above 64 µg/mL in the data set with Klebsiella pneumoniae; above 64 µg/mL in the data set with Acinetobacter baumannii; above 64 µg/mL in the data set with Pseudomonas aeruginosa.
For the compound `O=C1N/C(=N\c2nc3ccccc3o2)S/C1=C\c1ccccc1F`, the MIC with Escherichia coli was above 64 µg/mL; in the data set on Staphylococcus aureus [1], 16 µg/mL (≈ 47.1 µM); in the data set with Klebsiella pneumoniae, above 64 µg/mL; with Acinetobacter baumannii, above 64 µg/mL; in the data set with Pseudomonas aeruginosa, above 64 µg/mL.
Take `O=C1N/C(=N\c2nc3ccccc3o2)S/C1=C\c1cccc([N+](=O)[O-])c1`: the minimal inhibitory concentration (MIC) in the data set with Escherichia coli, in the data set with Staphylococcus aureus [1], in the data set on Klebsiella pneumoniae, with Acinetobacter baumannii and with Pseudomonas aeruginosa was above 64 µg/mL in each case.
With `COc1cccc(/C=C2\S/C(=N/c3nc4ccccc4o3)NC2=O)c1`, the MIC in the data set on Escherichia coli, with Staphylococcus aureus [1], with Klebsiella pneumoniae, in the data set on Acinetobacter baumannii and in the data set on Pseudomonas aeruginosa was above 64 µg/mL in each case.
Consider `O=C1N/C(=N\c2nc3ccccc3o2)S/C1=C\c1ccco1`, for which the MIC in the data set with Escherichia coli is above 64 µg/mL; in the data set with Staphylococcus aureus [1], 8 µg/mL (≈ 25.7 µM); in the data set on Klebsiella pneumoniae it was above 64 µg/mL; with Acinetobacter baumannii, above 64 µg/mL; in the data set on Pseudomonas aeruginosa, above 64 µg/mL.
In the case of `COc1ccc(/C=C2\S/C(=N/c3nc4ccccc4o3)NC2=O)cc1`, the minimum inhibitory concentration (MIC) in the data set with Escherichia coli, in the data set on Staphylococcus aureus [1], with Klebsiella pneumoniae, with Acinetobacter baumannii and in the data set on Pseudomonas aeruginosa was above 64 µg/mL in each case.
For `O=C1N/C(=N\c2nc3ccccc3o2)S/C1=C\c1ccccc1[N+](=O)[O-]`, the minimum inhibitory concentration (MIC) in the data set on Escherichia coli was above 64 µg/mL; in the data set with Staphylococcus aureus [1], 8 µg/mL (≈ 21.8 µM); with Klebsiella pneumoniae, above 64 µg/mL; in the data set with Acinetobacter baumannii, above 64 µg/mL; in the data set on Pseudomonas aeruginosa, above 64 µg/mL.
`O=C1N/C(=N\c2nc3ccccc3o2)S/C1=C\c1ccccc1O`: the MIC with Escherichia coli is above 64 µg/mL; in the data set on Staphylococcus aureus [1], 4 µg/mL (≈ 11.9 µM); with Klebsiella pneumoniae, above 64 µg/mL; in the data set with Acinetobacter baumannii, above 64 µg/mL; with Pseudomonas aeruginosa, above 64 µg/mL.
